Measurements collected from several papers.
Each line is one published result; the experiments were not run side by side.
Target: Serine/threonine-protein kinase pim-1 (PIM1, Homo sapiens, UniProt P11309)

For `Cn1cc(-c2cccc(N3CCc4c(sc5c4CC(C)(C)C5)C3=O)c2CO)cc(Nc2ccncn2)c1=O`, the inhibition was 2% (enzyme activity; inhibitor; 1 µM).
With `N#CC1(c2ccccn2)CCN(Cc2cc(C(=O)O)c(=O)n3ccccc23)CC1` the remaining binding was 99% (cell-free assay; competition with immobilised ligand; 1 µM).
For `COc1ncccc1-c1cnn2ccc(N3CCN(C(=O)OC(C)C)CC3)nc12`, the remaining binding was 100% (binding; competition with immobilised ligand; 1 µM).
`CC(C)(C)c1cc(C=C(C#N)C#N)cc(Br)c1O` has a remaining activity of 94.7% (enzyme activity; inhibitor; 0.5 µM).
With `Cc1nn(C)cc1-c1nc2c(N3CCN(Cc4ccc(Cl)cc4)CC3)c(Cl)cnc2[nH]1` the remaining binding was 100% (binding; competition with immobilised ligand; 1 µM).
`Cn1cc(-c2cc(F)cc(N3CCn4c(cc5c4CCCC5)C3=O)c2CO)cc(Nc2ccc(N3CCN(C4COC4)CC3)cn2)c1=O` has an inhibition of 11% (enzyme activity; inhibitor; 0.1 µM).
With `Cn1cncc1[C@@](O)(COc1ccc(C#N)cc1-c1ccc(OC(F)(F)F)cc1)c1ccc(C#N)cc1` the remaining binding was 100% (cell-free assay; competition with immobilised ligand; 1 µM).
`O=c1[nH]c2ccccc2n1C1CCN(Cc2ccc(-c3[nH]c4cc5ncnc5cc4nc3-c3ccccc3)cc2)CC1` gave a remaining signal of 106% (cell-free assay; 0.5 µM).
